In ChEMBL document CHEMBL1221324, “Synthesis and characterization of mitoQ and idebenone analogues as mediators of oxygen consumption in mitochondria” (2010):
Active and inactive are the calls of the source. The calls are words filed in the database; no cut-off is given here.

Tests used:
[1] = tested on: CCRF-CEM; assay: Cytoprotective activity against diethyl maleate-induced cell death in human CEM cells assessed as cell viability at 0.1 uM treated 18 hrs before diethyl maleate challenge measured after 4 hrs by trypan blue assay; assay type: functional; details: read-out: Activity
Method in brief: (§1)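 CEM leukemia cells grown in RPMI 1640 with 10% FBS and 1% penicillin-streptomycin; 5 × 10⁵ cells/well pretreated with compound for 18 h, then exposed to 5 mM diethyl maleate at 37 °C, 5% CO2 for 4 h. Viability by 0.4% trypan blue exclusion, as percent of control cells given neither DEM nor compound; mean ± SD, n=3.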

[2] = tested on: CCRF-CEM; assay: Cytoprotective activity against diethyl maleate-induced cell death in human CEM cells assessed as cell viability at 0.5 uM treated 18 hrs before diethyl maleate challenge measured after 4 hrs by trypan blue assay; assay type: functional; details: read-out: Activity; method in brief: as §1
[3] = tested on: CCRF-CEM; assay: Cytoprotective activity against diethyl maleate-induced cell death in human CEM cells assessed as cell viability at 2.5 uM treated 18 hrs before diethyl maleate challenge measured after 4 hrs by trypan blue assay; assay type: functional; details: read-out: Activity; method in brief: as §1
[4] = tested on: C2C12; assay: Inhibition of rotenone-induced blockade of mitochondrial complex 1 in mouse C2C12 cells assessed as increase of oxygen consumption at 10 uM after 2 hrs by fluorescence assay in presence of FCCP; assay type: cell-based
Method in brief: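 C2C12 cells grown in DMEM with 10% FBS and 2 mM glutamine were trypsinized, resuspended in phenol red-free medium and pretreated with 25 nM rotenone. They were plated at 200,000 cells/well on an oxygen biosensor plate and given 10 μM compound with 5 μM FCCP. Fluorescence (ex 485/em 620 nm) was followed for 2 h. Rate is M/T, slope at 50% maximum over time to 50% maximum, in triplicate.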

Compound | viability at 0.1 µM [1] | viability at 0.5 µM [2] | viability at 2.5 µM [3] | Rescue of oxygen consumption (active/not active) [4]
CC1=C(C)C(=O)C(CCCCCCCCCCO)=C(C)C1=O | 34.8% | 77.3% | 96.3% | 
COC1=C(OC)C(=O)C(CCCCCCCCCCO)=C(C)C1=O [IDEBENONE] | 24.6% | 35.8% | 86.2% | 
COC1=C(OC)C(=O)C(CCC[P+](c2ccccc2)(c2ccccc2)c2ccccc2)=C(C)C1=O |  |  |  | Active
COC1=C(C)C(=O)C(CCCCCCCCCCO)=C(C)C1=O | 22.9% | 74.7% | 82.3% | 
COC1=C(C)C(=O)C(C)=C(CCCCCCCCCCO)C1=O | 8.27% | 21.2% | 77.1% | 
COC1=C(OC)C(=O)C(CCCCC[P+](c2ccccc2)(c2ccccc2)c2ccccc2)=C(C)C1=O |  |  |  | inactive
COC1=C(OC)C(=O)C(CCCCCCCCCCCCCCC[P+](c2ccccc2)(c2ccccc2)c2ccccc2)=C(C)C1=O |  |  |  | inactive
COC1=C(OC)C(=O)C(CCCCCCCCCC[P+](c2ccccc2)(c2ccccc2)c2ccccc2)=C(C)C1=O |  |  |  | inactive
